15 compounds from ChEMBL document CHEMBL1154235, “Rational design and semisynthesis of betulinic acid analogues as potent topoisomerase inhibitors” (J Nat Prod, 2009) can be followed below.

As a reminder, the pIC50 is −log10 of the IC50, conventionally taken in molar units. The low end stands for a large IC50, the high end for a small IC50. As a reminder, the GI50 is the concentration giving 50% growth inhibition.

In assay [1] the test system is HCT-116. In words: Antiproliferative activity against human HCT116 cells after 3 days by XTT assay. In kind it is functional, cell-based. Conditions: HCT-116, 72 h. An outline of the steps: (§1)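 Cells plated at 4000/well and grown 1 day at 37 °C, then exposed to a range of drug concentrations for 3 more days. Read-out by XTT tetrazolium reduction on a plate reader. Each concentration run in triplicate. IC50 taken from a linear-quadratic fit. Assays repeated two or three times and reported as mean ± SE. HCT-116 kept in modified McCoy's 5a and SW948 in Leibovitz's L-15, each with 10% heat-inactivated FBS and 2 mM L-glutamine.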

Assay [2] deals with SW948. Put plainly: Antiproliferative activity against human SW948 cells after 3 days by XTT assay. In kind it is functional, cell-based. As to conditions: SW948, 72 h. The gist of the method: as §1
For assay [3], the target named is T1, DNA topoisomerase 1 (Homo sapiens) (UniProt P11387).
T1 sequence (whole entry): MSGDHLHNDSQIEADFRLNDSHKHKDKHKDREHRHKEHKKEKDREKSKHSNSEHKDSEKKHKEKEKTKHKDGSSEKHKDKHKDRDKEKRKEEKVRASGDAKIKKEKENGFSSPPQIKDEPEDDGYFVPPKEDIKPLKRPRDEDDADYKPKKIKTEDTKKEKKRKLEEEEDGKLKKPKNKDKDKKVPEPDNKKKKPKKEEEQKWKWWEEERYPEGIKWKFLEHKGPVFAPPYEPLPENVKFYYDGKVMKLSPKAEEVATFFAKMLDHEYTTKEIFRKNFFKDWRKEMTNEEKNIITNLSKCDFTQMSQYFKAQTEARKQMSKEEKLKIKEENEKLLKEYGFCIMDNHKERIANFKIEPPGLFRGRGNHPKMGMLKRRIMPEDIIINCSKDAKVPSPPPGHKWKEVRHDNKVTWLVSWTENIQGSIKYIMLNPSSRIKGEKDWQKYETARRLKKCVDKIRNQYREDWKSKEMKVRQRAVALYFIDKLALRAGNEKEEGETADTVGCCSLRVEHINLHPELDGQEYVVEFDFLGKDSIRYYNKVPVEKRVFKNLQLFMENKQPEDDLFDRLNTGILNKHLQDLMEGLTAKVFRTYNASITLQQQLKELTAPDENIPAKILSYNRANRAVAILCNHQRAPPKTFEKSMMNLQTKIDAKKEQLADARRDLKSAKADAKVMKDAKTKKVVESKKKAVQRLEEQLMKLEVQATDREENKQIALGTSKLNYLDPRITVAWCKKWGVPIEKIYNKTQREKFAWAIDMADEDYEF
In words: Inhibition of topoisomerase 1 catalytic activity assessed as relaxation of supercoiled plasmid DNA at 100 uM after 30 mins by agarose gel electrophoresis. The gist of the method: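 Compound at 100 µM final with topoisomerase I (2U), 37 °C 30 min. Stopped with 1% SDS, proteinase K digestion, 1% agarose TAE gel, ethidium bromide stain, imaging quantitation. Scored 0 to 3+ against camptothecin.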

Assay [4] concerns the target DNA topoisomerase 2-alpha (Homo sapiens) (UniProt P11388). Put plainly: Inhibition of topoisomerase 2 alpha catalytic activity assessed as decatenation of kinetoplast DNA at 100 uM after 15 mins by agarose gel electrophoresis.
Assay [5] concerns MDA-MB-231. Put plainly: Antiproliferative activity against human MDA-MB-231 cells after 3 days by MTT assay. Type of assay: functional, cell-based. As to conditions: MDA-MB-231, 72 h. An outline of the steps: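 MDA-MB-231 cells kept in RPMI 1640 with 10% heat-inactivated FBS and 25 mM HEPES at 37 °C in 5% CO2. Plated at about 15 000/well and preincubated 1 day, then exposed to compound for 3 days at 37 °C, with doses in triplicate. MTT added for 4 h, formazan dissolved in detergent overnight at room temperature in the dark, OD read at 580 nm against a cell-free blank. Cell numbers from a calibration curve; IC50 from dose-response curves.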
On the technique in general: Tetrazolium dyes change colour on reduction, which living cells bring about.

Assay [6] deals with HL-60(TB). In words: Growth inhibition of human HL-60(TB) cells. In kind it is functional.
Assay [7] concerns MDA-MB-231. Put plainly: Growth inhibition of human MDA-MB-231 cells. Type of assay: functional.

pIC50: −log10 of the molar value. Activity calls are given as the source filed them. The calls are words filed in the database; no cut-off is given here.

Sequence of DNA topoisomerase 2-alpha (Homo sapiens) (P11388 whole entry): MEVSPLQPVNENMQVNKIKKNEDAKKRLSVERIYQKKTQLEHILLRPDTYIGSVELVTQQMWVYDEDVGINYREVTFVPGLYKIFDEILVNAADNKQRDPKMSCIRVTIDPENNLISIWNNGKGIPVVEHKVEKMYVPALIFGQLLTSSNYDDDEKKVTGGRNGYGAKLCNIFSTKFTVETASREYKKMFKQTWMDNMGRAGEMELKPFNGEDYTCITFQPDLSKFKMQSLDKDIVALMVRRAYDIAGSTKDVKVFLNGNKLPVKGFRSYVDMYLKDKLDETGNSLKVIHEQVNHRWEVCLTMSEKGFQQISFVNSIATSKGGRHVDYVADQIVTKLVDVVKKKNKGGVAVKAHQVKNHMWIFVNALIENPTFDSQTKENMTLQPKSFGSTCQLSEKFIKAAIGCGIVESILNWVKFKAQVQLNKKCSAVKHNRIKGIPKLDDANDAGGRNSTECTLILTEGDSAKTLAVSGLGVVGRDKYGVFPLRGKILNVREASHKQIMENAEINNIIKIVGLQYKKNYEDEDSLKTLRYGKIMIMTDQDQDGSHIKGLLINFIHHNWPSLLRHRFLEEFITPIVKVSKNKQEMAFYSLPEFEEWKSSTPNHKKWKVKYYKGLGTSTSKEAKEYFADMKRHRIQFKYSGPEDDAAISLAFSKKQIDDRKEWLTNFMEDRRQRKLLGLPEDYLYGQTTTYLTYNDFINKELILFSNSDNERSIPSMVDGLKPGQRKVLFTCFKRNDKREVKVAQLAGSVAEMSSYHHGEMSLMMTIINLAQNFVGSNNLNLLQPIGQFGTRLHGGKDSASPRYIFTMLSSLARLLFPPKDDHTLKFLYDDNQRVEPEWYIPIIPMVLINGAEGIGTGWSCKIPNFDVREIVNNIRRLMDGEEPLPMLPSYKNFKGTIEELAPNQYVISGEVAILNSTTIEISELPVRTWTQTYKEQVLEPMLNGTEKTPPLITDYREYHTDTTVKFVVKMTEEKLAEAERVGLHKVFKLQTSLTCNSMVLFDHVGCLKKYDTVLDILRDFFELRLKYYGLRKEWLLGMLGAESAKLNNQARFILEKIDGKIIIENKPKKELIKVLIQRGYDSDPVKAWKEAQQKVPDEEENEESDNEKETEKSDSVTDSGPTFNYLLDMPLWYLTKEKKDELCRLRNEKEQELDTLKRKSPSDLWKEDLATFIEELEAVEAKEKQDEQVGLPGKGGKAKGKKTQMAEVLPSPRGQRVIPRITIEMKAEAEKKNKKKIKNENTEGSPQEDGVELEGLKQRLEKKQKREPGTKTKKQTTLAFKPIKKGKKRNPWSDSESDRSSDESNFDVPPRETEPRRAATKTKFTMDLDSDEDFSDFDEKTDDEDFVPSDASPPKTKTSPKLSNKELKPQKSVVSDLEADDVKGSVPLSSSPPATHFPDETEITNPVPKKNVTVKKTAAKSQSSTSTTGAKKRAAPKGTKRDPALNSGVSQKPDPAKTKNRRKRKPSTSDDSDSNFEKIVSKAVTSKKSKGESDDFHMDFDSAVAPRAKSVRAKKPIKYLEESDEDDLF

On to `C=C(C)[C@@H]1CC[C@]2(C(=O)O)CC[C@]3(C)[C@H](CC[C@@H]4[C@@]5(C)CC[C@H](OC(=O)Nc6ccc(-c7ccccc7)cc6)C(C)(C)[C@@H]5CC[C@]43C)[C@@H]12`, for which the pIC50 in assay [1], in assay [2] and in assay [5] was < 4.60 throughout. The inhibition result in assay [3] is “inactive”. Also, the inhibition entry in assay [4] is “Active”.
In the case of `CC1(C)[C@@H](O)CC[C@]2(C)[C@H]3CC[C@@H]4[C@H]5[C@H]([C@]6(C)CO6)CC[C@]5(C(=O)O)CC[C@@]4(C)[C@]3(C)CC[C@@H]12`, the negative-log IC50 (pIC50) in assay [1] is < 4.60; in assay [2], < 4.60; in assay [5], 5.39. Also, the inhibition entry in assay [3] and in assay [4] was “inactive” throughout.
As to `C=C(C)[C@@H]1CC[C@]2(C(O)=S)CC[C@]3(C)[C@H](CC[C@@H]4[C@@]5(C)CCC(=O)C(C)(C)[C@@H]5CC[C@]43C)[C@@H]12`, the negative logarithm of the IC50 (pIC50) in assay [1], in assay [2] and in assay [5] was < 4.60 in each case. The inhibition entry in assay [3] and in assay [4] was “inactive” throughout.
For `C=C(C)[C@@H]1CC[C@]2(C(=O)NS(=O)(=O)c3ccccc3)CC[C@]3(C)[C@H](CC[C@@H]4[C@@]5(C)CC[C@H](OC(=O)NS(=O)(=O)c6ccccc6)C(C)(C)[C@@H]5CC[C@]43C)[C@@H]12`, the pIC50 was 4.87 in assay [1], 4.76 in assay [2] and 6.04 in assay [5]. In addition, the inhibition entry in assay [3] and in assay [4] was “Active” throughout.
As to `C=C(C)[C@@H]1CC[C@]2(C(=O)O)CC[C@]3(C)[C@H](CC[C@@H]4[C@@]5(C)CC[C@H](OC(=O)NCc6ccccc6)C(C)(C)[C@@H]5CC[C@]43C)[C@@H]12`, the figures for the negative-log IC50 (pIC50) in assay [1], in assay [2] and in assay [5] were 4.65, < 4.60 and 6.35, respectively. Also, the inhibition result in assay [3] and in assay [4] was “Active” each time.
For `C[C@H](C=O)[C@@H]1CC[C@]2(C(=O)O)CC[C@]3(C)[C@H](CC[C@@H]4[C@@]5(C)CC[C@H](O)C(C)(C)[C@@H]5CC[C@]43C)[C@@H]12`, the results for the pIC50 in assay [1], in assay [2] and in assay [5] were < 4.60, < 4.60 and 6.77, respectively. For the same compound, in assay [3], the inhibition result is “Active”. Further, the inhibition result in assay [4] is “inactive”.
Turning to `C=CCNC(=O)O[C@H]1CC[C@]2(C)[C@H]3CC[C@@H]4[C@H]5[C@H](C(=C)C)CC[C@]5(C(=O)O)CC[C@@]4(C)[C@]3(C)CC[C@H]2C1(C)C`, the pIC50 in assay [1] is 4.75; in assay [2], 4.75; in assay [5], 6.19. The inhibition result in assay [3] is “inactive”. Further, in assay [4], the inhibition result is “Active”.
For the compound `C=C(C)[C@@H]1CC[C@]2(C(=O)O)CC[C@]3(C)[C@H](CC[C@@H]4[C@@]5(C)CCC(=O)C(C)(C)[C@@H]5CC[C@]43C)[C@@H]12` [BETUNOLIC ACID], the pIC50 in assay [1] was 5.58; in assay [2], 4.72; in assay [5], 5.01. For the same compound, the inhibition result in assay [3] and in assay [4] was “inactive” throughout.
As to `C=C(C)[C@@H]1CC[C@]2(C(=O)O)CC[C@]3(C)[C@H](CC[C@@H]4[C@@]5(C)CC[C@H](OC(=O)Nc6cccc7ccccc67)C(C)(C)[C@@H]5CC[C@]43C)[C@@H]12`, the pIC50 in assay [1], in assay [2] and in assay [5] was < 4.60 each time. Further, the inhibition result in assay [3] was “inactive”. Also, the inhibition entry in assay [4] is “Active”.
On to `C=C(C=O)[C@@H]1CC[C@]2(C(=O)O)CC[C@]3(C)[C@H](CC[C@@H]4[C@@]5(C)CC[C@H](O)C(C)(C)[C@@H]5CC[C@]43C)[C@@H]12`, for which the results for the pIC50 in assay [1], in assay [2] and in assay [5] were 5.36, 4.83 and 5.86, respectively. Further, in assay [3], the inhibition result is “Active”. For the same compound, the inhibition entry in assay [4] is “inactive”.
With `C=C(C)[C@@H]1CC[C@]2(C(O)=S)CC[C@]3(C)[C@H](CC[C@@H]4[C@@]5(C)CC[C@H](OP(=S)(S)c6ccc(OC)cc6)C(C)(C)[C@@H]5CC[C@]43C)[C@@H]12` (stereo partly specified), the negative logarithm of the IC50 (pIC50) in assay [1] was < 4.60; in assay [2] it was < 4.60; in assay [5] it was 5.01. Further, the inhibition entry in assay [3] and in assay [4] was “Active” in each case.
On to `COc1cc([C@@H]2c3cc4c(cc3[C@@H](O[C@@H]3O[C@@H]5CO[C@@H](C)O[C@H]5[C@H](O)[C@H]3O)[C@H]3COC(=O)[C@H]23)OCO4)cc(OC)c1O` [ETOPOSIDE], for which the pIC50 in assay [2] was 5.89. Besides, in assay [4], the inhibition result was “Active”.
Consider `C=C(C)[C@@H]1CC[C@]2(C(=O)O)CC[C@]3(C)[C@H](CC[C@@H]4[C@@]5(C)CC[C@H](O)C(C)(C)[C@@H]5CC[C@]43C)[C@@H]12` [BETULINIC ACID], for which the GI50 is 3.16 µM in assay [6] and 3.98 µM in assay [7]. Also, the pIC50 was 4.87 in assay [1], 4.98 in assay [2] and 4.82 in assay [5]. Besides, the inhibition result in assay [3] and in assay [4] was “inactive” each time.
In the case of `CC[C@@]1(O)C(=O)OCc2c1cc1n(c2=O)Cc2cc3ccccc3nc2-1` [CAMPTOTHECIN], the results for the pIC50 in assay [1] and in assay [2] were 6.89 and 6.80, respectively.
As for `C=C(C)[C@@H]1CC[C@]2(C(=O)O)CC[C@]3(C)[C@H](CC[C@@H]4[C@@]5(C)CC[C@H](OS(=O)(=O)c6ccccc6)C(C)(C)[C@@H]5CC[C@]43C)[C@@H]12`, the pIC50 in assay [1] was 4.67; in assay [2], 5.16; in assay [5], 6.10. Moreover, the inhibition result in assay [3] was “inactive”. For the same compound, in assay [4], the inhibition entry is “Active”.
